According to PMC8082945 (Journal of medicinal chemistry, 2020):
Where “and” joins values, the source holds several entries; their conditions need not be identical. Identical values can stand only once.

What was measured:
[1] = test system: BxPC-3 pancreatic cancer cells; assay: MTT cytotoxicity assay in BxPC-3 cells; type: cell-based; details: read-out: IC50 BxPC-3, 72 h, mean ± sd, three independent experiments
How it was run: (§1)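 Cells kept in RPMI 1640 with 10% FBS, under 35 passages, mycoplasma-free. Seeded in 96-well plates and attached overnight. Exposed to test compound or DMSO for 72 h, then 0.3 mg/mL MTT for 3 h at 37 °C. Medium removed, formazan dissolved in DMSO with 15 min shaking, absorbance read at 570 nm. IC50 obtained by curve fitting; mean ± SD from at least three independent experiments.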

[2] = test system: MIA PaCa-2 pancreatic cancer cells; assay: MTT cytotoxicity assay in MIA PaCa-2 cells; type: cell-based; details: read-out: IC50 MIA PaCa-2, 72 h, mean ± sd, three independent experiments
How it was run: as §1

[3] = test system: PANC-1 pancreatic cancer cells; assay: MTT cytotoxicity assay in PANC-1 cells; type: cell-based; details: read-out: IC50 PANC-1, 72 h, mean ± sd, three independent experiments
How it was run: as §1

LRPPRC and PNPT1 = assay: Immunoblot of LRPPRC and PNPT1 expression; type: cell-based; details: MIA PaCa-2 cells, 3 × IC50, 4 h
How it was run: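 Cells seeded at 3.5 × 10^5 per 6-well were treated for 1 h or 4 h (H2O2 comparator 150 μM). Lysis was in RIPA with protease/phosphatase inhibitors, then sonication and BCA. 25 μg protein was run on 10% SDS-PAGE and transferred to PVDF. Blocking: 5% milk. Primary antibodies 1:500–1:1000 overnight at 4 °C, Dylight 800 secondary 1:6000 for 1 h. Infrared imaging; band densities normalized to loading controls.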

STAT3 = assay: Immunoblot of STAT3 phosphorylation and pH2AX; type: cell-based; details: MIA PaCa-2 and PANC-1 cells, 4 h
How it was run: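 Cells seeded at 3.5 × 10^5/well (6-well) and treated 4 h at indicated concentrations. Lysed in RIPA with protease and phosphatase inhibitors, sonicated and centrifuged. 25 μg protein run on 10% SDS-PAGE and transferred to PVDF. Blocked in 5% milk; primary antibodies (STAT3, pSTAT3, pH2AX, GAPDH; 1:500–1:1000) overnight at 4 °C; infrared secondary 1:6000, 1 h RT. Signals normalised to loading control.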

MIA PaCa-2 cells [4] = assay: Cellular ROS measurement; type: cell-based; details: for Cellular ROS: MIA PaCa-2 cells, 0-4 h, 30 min
How it was run: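 MIA PaCa-2 cells (RPMI 1640, 10% FBS, 37 °C, 5% CO2) seeded at 1.8 × 10^4 cells/well and attached overnight. Cells loaded with 10 μM CM-H2DCFDA in HBSS for 40 min at 37 °C, then washed twice with DPBS. Test compound added in HBSS at set concentrations. Fluorescence read at Ex 483/Em 530 nm over time. TBHP served as positive control.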

pancreatic cancer cells = assay: Colony formation assay, drug combinations; type: cell-based
How it was run: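 Cells seeded in 96-well plates: 300/well for MIA PaCa-2, 600/well for PANC-1 and BxPC-3; attached overnight. Partner drug added 1 h before test compound, with continuous exposure. Incubation ran 7–9 days, until control wells were 80–90% confluent. Stained with 0.05% crystal violet for 30 min, washed, dried and imaged. Synergy scored with HSA and Bliss models.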

GPX4 = target: T1, GPX4 (Homo sapiens, UniProt P36969); assay: Cellular thermal shift assay; type: cell-based; details: pancreatic cancer cells, 100 μM, 1 h
T1 sequence (P36969 1-197): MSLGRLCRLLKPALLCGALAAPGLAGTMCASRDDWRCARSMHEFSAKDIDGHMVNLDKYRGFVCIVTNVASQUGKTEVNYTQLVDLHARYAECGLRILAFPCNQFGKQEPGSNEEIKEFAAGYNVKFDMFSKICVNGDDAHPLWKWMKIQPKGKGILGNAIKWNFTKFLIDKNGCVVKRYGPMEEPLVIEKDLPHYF
How it was run: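 MIA PaCa-2 or PANC-1 cells seeded at 3 × 10^6 per 10 cm dish, attached overnight, then exposed to 100 μM test compound or DMSO for 1 h. After heating, supernatants were resolved on 10% SDS gels and immunoblotted for GPX4. Bands were quantified to derive a GPX4 melting temperature.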

PK study in CD-1 mice = type: in vivo; details: for Concentration at 7 h in mouse plasma, IP: IP 10 mg/kg, 10 mg/kg; for Concentration at 7 h in mouse plasma, IP / Concentration at 7 h in mouse plasma, PO: n=2, individual values; for Survival of mice after IV injection: IV 10 mg/kg; for Concentration at 7 h in mouse plasma, PO: PO 20 mg/kg, 20 mg/kg
How it was run: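 CD-1 mice dosed IP (10 mg/kg), PO (20 mg/kg) or IV (10 mg/kg). Blood drawn at 0.5, 2, 4 and 7 h using heparinized calibrated pipettes and centrifuged at 15,000 rpm for 10 min. Plasma collected, frozen at −80 °C, and assayed by LC-MS/MS.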

GSH/GSSG ratio = assay: GSH/GSSG-Glo assay; type: cell-based; details: MIA PaCa-2 cells, 2 h and 4 h treatment
How it was run: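 Luminescent GSH/GSSG-Glo kit. 15,000–20,000 cells/well attached overnight, then were treated. Medium was removed and cells were lysed in Total or Oxidized Glutathione Reagent (5 min shaking). Luciferin Generation Reagent was added for 30 min at room temperature, then Detection Reagent; luminescence was read after 15 min equilibration. Ratio from net RLU = (total glutathione − GSSG)/(GSSG/2).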

MIA PaCa-2 cells [5] = assay: Lipid ROS measurement; type: cell-based; details: 24 h treatment, BODIPY C11
How it was run: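 After compound exposure, MIA PaCa-2 cells received 10 μM C11-BODIPY for 30 min at 37 °C. They were washed twice with DPBS and read in HBSS on a plate reader at Ex/Em 581/591 nm (reduced dye) and 488/510 nm (oxidized dye). The Texas Red/FITC emission ratio was calculated; significance by unpaired Student's t-test.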

[6] = test system: mouse colon cancer cell line CT-26; assay: CT-26 subcutaneous tumor study in Balb/c mice; type: in vivo; details: n=5, preliminary study
[7] = Tissue distribution analysis in mice; type: in vivo; details: mouse, colon, intravenous, 10 mg/kg
How it was run: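 Tissue homogenised with bead beating in dissociation solvent at five-fold tissue weight. 30 μL homogenate mixed with 30 μL acetonitrile and 140 μL internal standard, vortexed, and centrifuged at 3500 g for 10 min. Supernatant analysed by LC-MS against calibration curves made in spiked blank homogenate.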

Compound: 6-(9H-Fluoren-4-ylamino)quinazoline-5,8-dione [QD390]
- IC50 [1]: 4.5 ± 0.6 µM
- IC50 [2]: 3.1 ± 1.5 µM
- IC50 [3]: 4.7 ± 1.5 µM

Compound: CC(=O)c1cc2c(o1)C(=O)c1ccccc1C2=O [Napabucasin, reference compound]
- Protein expression of LRPPRC and PNPT1 (LRPPRC and PNPT1): decreased the protein expression of these two genes

Compound: CN1CCN(c2ccc(NC3=CC(=O)c4ncncc4C3=O)cc2)CC1 [QD394, 6-(4-(4-Methylpiperazin-1-yl)phenylamino)quinazoline-5,8-dione]
- Phosphorylation of H2AX (DNA damage biomarker) (STAT3): increased the phosphorylation of H2AX
- Phosphorylation of STAT3 (STAT3): inhibited the phosphorylation of STAT3
- Cellular ROS (MIA PaCa-2 cells [4]): time-dependent cellular ROS accumulation
- Intracellular ROS level among analogs (MIA PaCa-2 cells [4]; after 1 h compound treatment): highest level of intracellular ROS
- Combination with napabucasin (pancreatic cancer cells; MIA PaCa-2 and PANC-1 cells): synergism
- Combination with As2O3 (pancreatic cancer cells; pancreatic cancer cells): sensitizes cells to As2O3
- Combination with olaparib (pancreatic cancer cells; pancreatic cancer cells): synergistic effects
- Effect on GPX4 protein stability (CETSA) (GPX4): destabilized GPX4 protein
- Concentration at 7 h in mouse plasma, IP (PK study in CD-1 mice): 5.0 ng/mL
- Survival of mice after IV injection (PK study in CD-1 mice; n=3, 10 mg/kg): two out of three mice administered with QD394 via IV injection died and 2 out of 3 mice died
- Concentration at 7 h in mouse plasma, PO (PK study in CD-1 mice): 23.3 ng/mL and 25.8 ng/mL
- Protein expression of LRPPRC and PNPT1 (LRPPRC and PNPT1): significantly decreased their expression at 4 h
- GSH/GSSG ratio (GSH/GSSG ratio): significantly decreased the GSH/GSSG ratio
- Lipid ROS (lipid peroxidation) (MIA PaCa-2 cells [5]): significantly increased lipid ROS in a dose-dependent manner
- Tumor shrinkage, QD394 IP group ([6]; CT-26, IP 20 mg/kg): Three out of five mice displayed tumor shrinkage

Compound: CC1=C(Nc2ccc(N3CCN(C)CC3)cc2)C(=O)c2cncnc2C1=O [QD394-Me, 7-Methyl-6-((4-(4-methylpiperazin-1-yl)phenyl)amino)quinazoline-5,8-dione]
- concentration at 1 h [7]: ~300 ng/g
- Cellular ROS (MIA PaCa-2 cells [4]): significantly increased cellular ROS
- Effect on GPX4 protein stability (CETSA) (GPX4): destabilized GPX4 protein
- Concentration at 7 h in mouse plasma, IP (PK study in CD-1 mice): 6.7 ng/mL and 1.1 ng/mL
- Survival of mice after IV injection (PK study in CD-1 mice; n=3): all three mice that received IV injections of QD394-Me survived
- Concentration at 7 h in mouse plasma, PO (PK study in CD-1 mice): 4.2 ng/mL
- Protein expression of LRPPRC and PNPT1 (LRPPRC and PNPT1): significantly decreased protein expression of LRPPRC and PNPT1
- Lipid ROS (lipid peroxidation) (MIA PaCa-2 cells [5]): increased lipid ROS significantly in a dose-dependent manner
- Tumor shrinkage, QD394-Me IV group ([6]; CT-26, IV 10 mg/kg): Three out of five mice displayed tumor shrinkage
